Results on 36 sequences are retold here after the array DNA melting data of Ke et al. (doi:10.1101/2024.01.08.574731).

The nature of data set [1]: melting temperature; fluorescence melt of hairpins on a sequencing array, two-state fit, raised by 9.35 °C to match UV melts. The conditions noted are these: sodium 0.088 M. The method in brief:
(§1)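 Folding enthalpy and melting temperature were estimated with bootstrapped two-state fits and combined across four replicates by inverse-variance weighting, with fitted temperatures raised by 9.35 °C to match UV melts. The data were Cy3 fluorescence of library hairpins, with annealed Cy3 and quencher oligos, on a sequenced MiSeq flow cell in 50 mM Na-HEPES pH 8.0, 25 mM NaCl, imaged in 2.5 °C steps up to 60 °C and normalised to pre-quench Cy3 and control constructs.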

A short description of data set [2]: folding enthalpy; higher = less favourable; fluorescence melt of hairpins on a sequencing array, two-state fit. The conditions noted are these: sodium 0.088 M. The method in brief:
as §1

As to GCCGAGCGAAAGCTCAGC ((.((((....)))).)), the Tm in data set [1] amounted to 58 °C. For the same sequence, in data set [2], the folding enthalpy was -18.1 kcal/mol.

For the sequence GTAGTCGAAAGACTGTAC ((((((....)))..))), the Tm in data set [1] was 32.1 °C. In addition, in data set [2], the folding enthalpy was -13.8 kcal/mol.

Consider GATGAGGGAAACCCCATC ((((.((....)).)))), for which the Tm in data set [1] is 41.2 °C. In data set [2], the folding enthalpy was -31.4 kcal/mol.

Regarding GTCGGCGAAAGCCCAGAC ((((((....)))..))), the Tm in data set [1] worked out at 42.7 °C. The folding enthalpy in data set [2] was -13.5 kcal/mol.

As for GTCAAACGAAAGTTCGAC (((.(((....))).))), the Tm in data set [1] was 43.1 °C. In addition, in data set [2], the folding enthalpy was -30.7 kcal/mol.

Take GATAGGCGAAAGCCGATC (((.(((....))).))): in data set [1], the Tm came to 55.5 °C. Moreover, in data set [2], the folding enthalpy was -16.8 kcal/mol.

Consider GGAGGCGAAAGCCACTCC ((((((....)))..))), for which the Tm in data set [1] stood at 42.6 °C. The folding enthalpy in data set [2] was -12.1 kcal/mol.

In the case of GGATCCGAAAGGAACTCC ((((((....)))..))), the Tm in data set [1] came to 34.7 °C. Moreover, the folding enthalpy in data set [2] is -13.3 kcal/mol.

Turning to GTTGAGGGAAACCTTGAC ((..(((....)))..)), in data set [1], the Tm amounted to 29.7 °C. Further, the folding enthalpy in data set [2] is -12 kcal/mol.

GATGGACGAAAGTCAATC (((.(((....))).))): in data set [1], the Tm was 48.1 °C. Moreover, in data set [2], the folding enthalpy was -26.3 kcal/mol.

As to GCTCCGCGAAAGCCCAGC (((..((....))..))), the Tm in data set [1] was 23.2 °C. Also, the folding enthalpy in data set [2] is -5.26 kcal/mol.

For the sequence GAACGCGGAAACGCACTC ((..(((....)))..)), the Tm in data set [1] amounted to 30.1 °C. Moreover, in data set [2], the folding enthalpy was -8.19 kcal/mol.

For the sequence GCGAGGCGAAAGCTTGGC ((.(.((....)).).)), the Tm in data set [1] stood at 46.1 °C. In addition, the folding enthalpy in data set [2] is -12.1 kcal/mol.

As to GTGGCGGGAAACTGCCAC (((((.(....).))))), the Tm in data set [1] amounted to 60.7 °C. Further, the folding enthalpy in data set [2] is -54.1 kcal/mol.

Regarding GGGGAGACGAAAGTCCCC (((..(((....)))))), the Tm in data set [1] turned out to be 58.1 °C. Further, the folding enthalpy in data set [2] is -29.6 kcal/mol.

On to GATCTAGGCATAGATC ((((((....)))))), for which the Tm in data set [1] came out at 48.8 °C. Further, in data set [2], the folding enthalpy was -36.9 kcal/mol.

Consider GATCAAGCGTTGATC ((((((...)))))), for which, in data set [1], the Tm was 40.2 °C. For the same sequence, the folding enthalpy in data set [2] was -29.6 kcal/mol.

GGCAACGAAAGTTCGGCC ((((((....)))..))): the Tm in data set [1] is 44.4 °C. In addition, in data set [2], the folding enthalpy is -25.2 kcal/mol.

As to GATCCTCTAAGGATC ((((((...)))))), the Tm in data set [1] turned out to be 54.3 °C. Further, in data set [2], the folding enthalpy is -33.3 kcal/mol.

In the case of GACCTGACGAAAGTCGTC (((..(((....)))))), the Tm in data set [1] turned out to be 35.9 °C. Besides, the folding enthalpy in data set [2] was -9.44 kcal/mol.

Turning to GTCGTAGAAATACGAC ((((((....)))))), the Tm in data set [1] came out at 56 °C. For the same sequence, the folding enthalpy in data set [2] is -38 kcal/mol.

In the case of GGTCTTCGAAAGAAAACC (((.(((....))).))), the Tm in data set [1] stood at 35.2 °C. Besides, the folding enthalpy in data set [2] was -25.7 kcal/mol.

For GTATGGAAACATAC (((((....))))), the Tm in data set [1] amounted to 43.4 °C. In addition, the folding enthalpy in data set [2] was -23.5 kcal/mol.

As for GATCCACCATTGGATC ((((((....)))))), the Tm in data set [1] worked out at 49.4 °C. Also, in data set [2], the folding enthalpy is -31.5 kcal/mol.

As to GATCGGATAACCGATC ((((((....)))))), in data set [1], the Tm was determined as 56.2 °C. Moreover, in data set [2], the folding enthalpy is -35.1 kcal/mol.

In the case of GCTTACCCGAAAGGGAGC (((..(((....)))))), the Tm in data set [1] came to 39 °C. The folding enthalpy in data set [2] is -15.3 kcal/mol.

With GCACAAGGAAACTTGCGC ((.((((....)))).)), the Tm in data set [1] came to 48.4 °C. In addition, the folding enthalpy in data set [2] is -37.9 kcal/mol.

For the sequence GTGAACGGAAACGCTCAC ((((.((....)).)))), the Tm in data set [1] was found to be 47.6 °C. Further, the folding enthalpy in data set [2] is -31.5 kcal/mol.

GTAACCGAAAGGTTAC ((((((....)))))): the Tm in data set [1] worked out at 67.1 °C. The folding enthalpy in data set [2] was -29 kcal/mol.

In the case of GATCGAGTATCGATC ((((((...)))))), the Tm in data set [1] came out at 59.6 °C. For the same sequence, the folding enthalpy in data set [2] is -40.9 kcal/mol.

GCACTTGGAAACAGGTGC ((((.((....)).)))): the Tm in data set [1] came to 51.7 °C. The folding enthalpy in data set [2] was -48.4 kcal/mol.

For GTTCTCGAAAGAGGTAAC ((((((....)))..))), the Tm in data set [1] stood at 22.7 °C. Besides, the folding enthalpy in data set [2] is -8.25 kcal/mol.

As to GGTGTCGAAAGACTTACC ((((((....)))..))), the Tm in data set [1] came out at 37.4 °C. Also, the folding enthalpy in data set [2] is -17.7 kcal/mol.

Regarding GCTCGTCGAAAGACTAGC (((.(((....))).))), the Tm in data set [1] was determined as 49 °C. The folding enthalpy in data set [2] is -39 kcal/mol.

Consider GCCGCGCGAAAGCCAGGC (((..((....))..))), for which, in data set [1], the Tm came to 62 °C. Moreover, the folding enthalpy in data set [2] was -27.8 kcal/mol.

As for GTACTGACGAAAGTCTAC (((..(((....)))))), the Tm in data set [1] was 21.8 °C. The folding enthalpy in data set [2] was -6.65 kcal/mol.
